# From ChEMBL document CHEMBL4513216, “Probing the Open Global Health Chemical Diversity Library for Multistage-Active Starting Points for Next-Generation Antimalarials” (ACS Infect Dis, 2020)
# Experiment: Toxicity liver stage against HepG2, at 10uM
# Format: cell-based
# Design: test concentration 10 uM, cell line HepG2-A16-CD81EGFP
# Settings: human, HepG2-A16-CD81EGFP cells; read-out: INHIBITION
# Outline: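 Uninfected HepG2-A16-CD81EGFP cells, 3 × 10^3 per well, 1536-well, plated on prespotted compound at 10 μM final, parasite-free screening media added to match infected plates; puromycin 10 μM positive, DMSO 0.5% negative; run in parallel with 48 h PbLuc assay at 37 °C, 5% CO2; viability by CellTiter-Glo luminescence, normalized to controls.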
row,Structure (SMILES),cytotoxicity at 10 µM
1,Cc1cnn(-c2cncc(C(N)=O)c2)c1,3.04%
2,Cc1cnc(-c2cccc(-c3ccn(CCCO)n3)c2)nc1N(C)C,-7.6%
3,CCOCC1CN(Cc2ccc3c(c2)OCO3)Cc2ncn(C)c21 (configuration not stated),5.61%
4,COc1ccccc1OCCC(=O)NC1CCc2nc(C)cn2C1 (configuration not stated),-7.05%
5,CCc1nccn1CCCn1ccnc1-c1[nH]cnc1C,10%
6,COc1ccc(CNC(=O)c2nc3c(s2)CCN(C(C)=O)CC3)cc1,-76.6%
7,Cc1ncc(CNC(=O)NCC(C)Oc2ccccc2F)s1 (configuration not stated),-7.16%
8,CCC(C(=O)NC)N(c1cccc(C)c1)S(C)(=O)=O (configuration not stated),-11.8%
9,CCn1nc(C)c(S(=O)(=O)Nc2ccccc2C(=O)OC)c1C,-0.678%
10,O=C(c1ccc2c(c1)OCO2)N1C[C@H](OCC2CC2)[C@H]2COC[C@H]21,-166%
11,CC(C)Nc1nc2c(c(NC3CC3)n1)CCN(Cc1nccn1C)CC2,0.325%
12,CCn1nc(C)cc1C(=O)N1C[C@H]2CCC[C@@]2(COc2ccccn2)C1,0.529%
13,O=C(COc1ccc2c(c1)CCC2)N1CCCC(n2cccn2)C1 (configuration not stated),-2.58%
14,Cc1nc(NCc2cccnc2)c2c(n1)c(C)nn2C,-3.42%
15,Cc1nn(C)cc1C(=O)N1CCCC(c2nccn2CC2CCC2)C1 (configuration not stated),2.52%
16,O=C(c1ccc[nH]1)N1CCc2c(cccc2S(=O)(=O)N2CCOCC2)C1,-15%
17,Cc1cc(C)c(CNC(=O)Cc2ccc3c(c2)CCCC3)c(=O)[nH]1,-7.39%
18,CCn1ncc2c1CCCC2NCc1ccc2c(c1)OCCO2 (configuration not stated),-9.12%
19,Cc1ccc(OCc2occc2C(=O)N2CCOC(C(=O)O)C2)cc1 (configuration not stated),-2.14%
20,CC(C)c1nc(C2CCCN2C(=O)c2cnns2)no1 (configuration not stated),-6.8%
21,COc1ncnc2c1CCN(C(=O)NCc1cccnc1)CC2,-133%
22,Cc1nc[nH]c1C(=O)N1CCC2(CN(C)C(=O)O2)C1 (configuration not stated),2.99%
23,COCCN(CCOC)C(=O)c1cn(C(C)(C)C)c2ncccc12,-1.14%

row,Structure (SMILES),cytotoxicity at 10 µM
1,CCOc1cc(/C=C/c2ncc(C(=O)O)s2)cc(Cl)c1OC,8.13%
2,Cc1cncnc1C1CCN(CCO)CC1,-7.26%
3,CCCN(CCO)C(=O)c1cc(COc2ccc3c(c2)CCCC3)on1,-159%
4,CC1COCCN1C(=O)Cc1cc(Cl)c2c(c1)OCCCO2 (configuration not stated),-1.43%
5,N#CCCn1cnc2c(Br)cc(Br)cc2c1=O,-5.35%
6,CN(Cc1ccc(Cl)c(F)c1)C(=O)c1ccncc1F,3.31%
7,O=C1CC2(CCN(Cc3ccoc3)CC2)CN1Cc1cc(F)cc(F)c1,12.2%
8,O=C(NCC1CC1)C1CN(Cc2ccncc2)Cc2ccnn2C1 (configuration not stated),-0.902%
9,Cc1nonc1OCCNc1ncnc2sc3c(c12)CCNC3,-1.69%
10,C=C(C)CN1CCC(Nc2nc(C)ns2)CC1,-8.39%
11,CCN(Cc1ccc2c(c1)OCO2)C(=O)NCc1nc(C)cs1,7.47%
12,NC(=O)c1cc(C2CCCN(C(=O)CCc3cccs3)C2)n[nH]1 (configuration not stated),2.33%
13,Cc1cnn(CC2CCCN2C(=O)c2n[nH]c3ccccc23)c1 (configuration not stated),-9.93%
14,CCN1C(=O)C2(CCOCC2)c2cc(NC(=O)c3cccn3C)ccc21,-2.13%
15,O=C(c1ccc(S(=O)(=O)N2CCSCC2)cc1)N1CCCCCC1,13.9%
16,Cc1ccc(N2CC[C@H]3[C@@H]2CCC(=O)N3CCN2CCOCC2)nn1,-3.18%
17,Cc1cc(C)cc(N(CCC#N)C(=O)CN2CCCC2c2cccs2)c1 (configuration not stated),-1.61%
18,CC(c1ccncc1)N(C)S(C)(=O)=O (configuration not stated),1.18%
19,CS(=O)(=O)N1CCCc2sc(C(=O)NC3CC3)nc21,-143%
20,CC(O)CN1CCN(C(=O)CN(C)c2cnccn2)CC1 (configuration not stated),2.53%
21,CN(C)c1cc(CNC(=O)Nc2ccc(F)cc2)ccn1,0.0418%
22,CC(C)CN1CCc2[nH]cnc2C12CCN(C(=O)c1ccc[nH]1)CC2,14.7%
23,CCN1CCCC(c2c(-c3ccccc3)ncn2CCc2c[nH]cn2)C1 (configuration not stated),-10.9%

row,Structure (SMILES),cytotoxicity at 10 µM
1,COC(=O)CCCN(C)C(=O)c1cc(F)cc2[nH]cnc12,-2.23%
2,Cc1nnc(NC(=O)NCc2ccc(N3CCC(C)CC3)nc2)s1,-1.36%
3,CCC[C@@H]1CN(Cc2ccc(N(C)C)nc2)C[C@H]1N(C)C,-15.1%
4,Cc1nc(CN2CCCCC2Cn2cncn2)nc2ccccc12 (configuration not stated),-3.46%
5,OC[C@H]1CCCN1c1nccc(-c2cncnc2C2CCCCC2)n1,0.0815%
6,Cc1cc(C)cc(CCC(=O)N2CCN(c3cc(C)nc(N)n3)CC2)c1,-38.7%
7,Cc1ccsc1CN1C[C@@H]2CN(Cc3cccnc3)CCO[C@@H]2C1,8%
8,Cc1nc[nH]c1CN(Cc1ccccc1)Cc1nccs1,2.14%
9,O=C(CCC(=O)N1CCCC1c1cccs1)N1CCc2sccc2C1 (configuration not stated),-8.45%
10,Cc1nc(C)n(CC2CN(CCn3cccn3)CCO2)n1 (configuration not stated),-0.665%
11,O=C([C@H]1CCCO1)N1CCN(CCn2cccn2)c2ncccc2C1,-106%
12,Cn1c2c(ccc1=O)CC(Nc1ncc(F)cn1)CC2 (configuration not stated),-143%
13,COc1cc(N2CCn3cc(CNc4ccccn4)nc3C2)ncn1,13.1%
14,Cc1occc1C(=O)N1CCO[C@H]2[C@H](OCc3ccccn3)CC[C@@H]21,-104%
15,Cc1ncncc1C(=O)N1CCCC(n2cccn2)C1 (configuration not stated),-4.77%
16,c1cnnc(NCC2CN(CCn3cccn3)CCO2)c1 (configuration not stated),5.53%
17,CSc1ccccc1NC(=O)CCN1CCC(C(=O)N(C)C)CC1,6.47%
18,CN(C)CCN(Cc1ccccc1)C(=O)C1=NNC(=O)CC1,-6.49%
19,Cc1cnccc1NCCNC1CCN(CC(C)C)CC1,-10%
20,Cc1ccnc(C2CCN(c3ccnc(C)n3)C2)n1 (configuration not stated),-0.485%
21,CCNC(=O)c1ccc(N2CCCC(c3nccn3C(C)C)C2)nc1 (configuration not stated),-8.39%
22,COc1ccc(CNC(=O)Nc2ccc(S(=O)(=O)C(F)F)cc2)cc1,33.6%
23,COC(=O)CCC(=O)N1CCc2nc(C(=O)N3CCOCC3)sc2CC1,15.3%

row,Structure (SMILES),cytotoxicity at 10 µM
1,O=C(NCc1csc(Br)c1)Nc1cn[nH]c1,2.1%
2,Cc1nn(C)c2nc(C3CC3)c(Cl)c(C(=O)O)c12,7.44%
3,OCCN1CCC(F)(F)C2(CCN(c3cccnc3)C2)C1 (configuration not stated),-94.7%
4,COCCN1CCC(NCc2cccnc2)C1 (configuration not stated),-10.4%
5,O=C(CNC1(CCO)CCOCC1)Nc1ccc(F)cc1F,-41.6%
6,COc1cc(C(=O)O)cc(I)c1OCC(=O)NCCc1ccccc1,-11.9%
7,O=C(c1cn(CCN2CCCCC2)nn1)N1CCSCC1,2.34%
8,CN(Cc1cnn(C)c1)C(=O)c1cc2ccccc2c(=O)[nH]1,-5.64%
9,O=C(Nc1ccc2c(c1)C(=O)NC2=O)c1ccc(Cl)s1,-3.96%
10,CCOc1ccccc1CC(=O)N1C[C@@H](C(=O)O)[C@H](c2ccncc2)C1,9.15%
11,CCCS(=O)(=O)N1C[C@@H]2COC[C@]2(CN2CCOCC2)C1,1.86%
12,Cc1cc(F)ccc1CCNC(=O)NCC(C)N1CCOCC1 (configuration not stated),-1.35%
13,C=C(C)CN1CCCC(CNS(C)(=O)=O)C1 (configuration not stated),5.63%
14,COC(=O)N1CCCC(NC(=O)NCc2cccc(C)n2)C1 (configuration not stated),-8.62%
15,COCCNC(=O)Nc1ccc(-c2nc(C(C)C)no2)cc1,0.0793%
16,Cc1noc(C)c1-c1n[nH]c2c1CN(S(=O)(=O)c1cccnc1)CC2,-11%
17,Cc1noc(C)c1CN1C[C@@H]2CC(F)(F)C[C@@H]2C1,-2.58%
18,N#Cc1ncn(CCC(=O)Nc2ccc(Cl)cc2F)n1,-8.94%
19,CC(C)(CO)NC(=O)C1CCC(=O)N(Cc2ccc(Cl)cc2)C1 (configuration not stated),-6.14%
20,Cc1nn(C)c(N(C)C)c1CNCc1cccc(OCCN(C)C)c1,1.38%
21,Cc1nc(N2CCCC(N3CCCC3)C2)c2cnn(C)c2n1 (configuration not stated),-4.07%
22,CCN(Cc1cnn(CC)c1)C(=O)Cn1c(=O)c(C)nc2ccccc21,0.791%
23,CCN(C)C(=O)c1ccc(N(C)Cc2cc(-c3cccnc3)no2)nc1,-7.21%

row,Structure (SMILES),cytotoxicity at 10 µM
1,Cc1nc(CNC(=O)NC(C)c2ccc3c(c2)OCCCO3)cs1 (configuration not stated),-0.535%
2,COCCc1ncc(CN2C[C@@H](C(=O)O)[C@H](C(C)C)C2)cn1,-5.35%
3,CCOC1Sc2nnc(C)n2N=C1c1ccc(F)cc1 (configuration not stated),4.48%
4,O=C(Nc1ccc(CCN2CCC(O)CC2)cc1)C1CCCCC1,-17.7%
5,O=C1CCC(=O)c2oc3ccc(Cl)cc3c2N1,7.58%
6,C[C@@H]1CN(C(=O)c2cccs2)C[C@]12CCN(CCN(C)C)C2=O,4.4%
7,COCc1nc(C(=O)N2CCCC(n3nc(C)cc3C)C2)cs1 (configuration not stated),-8.57%
8,CCN1CCc2[nH]cnc2C12CCN(C(=O)CCc1cccs1)CC2,0.688%
9,CCc1nccn1-c1cncc(C2CCCN2CC(=O)N2CCCC2)n1 (configuration not stated),0.193%
10,CC(=O)c1ccc(OCC(C)O)cc1O (configuration not stated),-8.02%
11,CN(C)C(=O)c1cccc(Nc2cnn(C)c2)c1,5.42%
12,Cc1nc(C2CCN(S(C)(=O)=O)CC2)nc(N2CCCC2)c1C,4.48%
13,N#Cc1cccc(CN2CC[C@@H]3[C@@H]2CC(=O)N3Cc2cccnc2)c1,5.2%
14,c1cc(NCc2ccncc2)nc(C2CCCNC2)c1 (configuration not stated),-1.83%
15,CCOCC1CN(Cc2ccc(F)cc2)Cc2nn(CC3CC3)cc21 (configuration not stated),7.43%
16,COCC(=O)N1CCOC2(CCCN(c3cnccn3)C2)C1 (configuration not stated),7.83%
17,CCn1ccnc1CN1CCN(Cc2cccnc2)CC1C (configuration not stated),-0.191%
18,c1cnnc(N2CCC(c3nnc(Cn4ccnc4)n3C3CC3)CC2)c1,6.71%
19,Cc1cc(CN(C)C(=O)C(c2ccccc2C)N(C)C)on1 (configuration not stated),3.65%
20,CCOCCNC(=O)CCC1CCCO1 (configuration not stated),-122%
